The MIC is the lowest concentration that inhibits growth of the organism.

The values below come from ChEMBL document CHEMBL1156701, “Synthesis, potent anti-staphylococcal activity and QSARs of some novel 2-anilinobenzazoles” (2008).

In brackets after ≈: the same amount, converted by molar mass.

Experiment [1] concerns Staphylococcus aureus. As to the kind of experiment: Antibacterial activity against Staphylococcus aureus ATCC 25923 after 18 hrs by macro broth dilution assay. The format is functional. The note with it: for MIC: Staphylococcus aureus, ATCC 25923, 18 h. The method, boiled down: (§1)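 Compounds dissolved in 50% DMSO–water at 400 (stock); fourfold dilution with medium and inoculum gives 100 top concentration in first tube (12.5% DMSO, not scored). Inoculum: 4–5 colonies from overnight Tryptic Soy Agar in saline to 0.5 McFarland, diluted 1:100 in MHB (10⁶ CFU/ml); 1 mL added to 1 mL compound dilution in MHB. 35 °C, 18 h; MIC read. Agar diffusion pre-screen first.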

The test system of experiment [2] is Staphylococcus aureus. Nature of the experiment: Antibacterial activity against methicillin-resistant Staphylococcus aureus ATCC 43300 after 18 hrs by macro broth dilution assay. The format is functional. The note with it: for MIC: Staphylococcus aureus, ATCC 43300, 18 h. Summed up: as §1
Background: In broth dilution the organism is exposed to a series of concentrations in liquid medium.

In the case of `Fc1cccc(Nc2nc3cc(Cl)ccc3[nH]2)c1`, in the experiment on Staphylococcus aureus [1], the “log(1/C)” value is 4.62 and inhibition of growth (MIC) required 6.25 µg/mL (≈ 23.9 µM). The compound further had an MIC with Staphylococcus aureus [2] of 6.25 µg/mL (≈ 23.9 µM).

Turning to `Fc1ccc(Nc2nc3cc(Cl)ccc3[nH]2)c(F)c1`, the results for the “log(1/C)” value with Staphylococcus aureus [1] and in the experiment with Staphylococcus aureus [2] were 4.35 and 4.65, respectively. The minimal inhibitory concentration (MIC) against Staphylococcus aureus [1] came out at 12.5 µg/mL (≈ 44.7 µM); in the experiment with Staphylococcus aureus [2], 6.25 µg/mL (≈ 22.3 µM).

With `FC(F)(F)c1cccc(Nc2nc3cc(Cl)ccc3[nH]2)c1`, in the experiment with Staphylococcus aureus [1], the “log(1/C)” value is 5.9 and the MIC was determined as 0.39 µg/mL (≈ 1.25 µM). In the experiment on Staphylococcus aureus [2], the “log(1/C)” value came out at 5.3 and the MIC is 1.56 µg/mL (≈ 5 µM).

As to `[N-]=[N+]=Nc1ccc(Nc2nc3cc(Cl)ccc3[nH]2)cc1`, in the experiment with Staphylococcus aureus [1], the “log(1/C)” value is 4.96 and the MIC was determined as 3.12 µg/mL (≈ 11 µM). Further, in the experiment on Staphylococcus aureus [2], the “log(1/C)” value stood at 4.66 and the MIC is 6.25 µg/mL (≈ 22 µM).

In the case of `Clc1ccc2[nH]c(Nc3ccc(Br)cc3)nc2c1`, the entries for the “log(1/C)” value with Staphylococcus aureus [1] and in the experiment with Staphylococcus aureus [2] were 5.31 and 5.62, respectively. Also, the MIC with Staphylococcus aureus [1] is 1.56 µg/mL (≈ 4.84 µM); in the experiment on Staphylococcus aureus [2] it was 0.78 µg/mL (≈ 2.42 µM).

As for `COc1ccc(Nc2nc3cc(Cl)ccc3[nH]2)cc1`, in the experiment with Staphylococcus aureus [1], the “log(1/C)” value is 3.74. The MIC with Staphylococcus aureus [1] and in the experiment on Staphylococcus aureus [2] was 50 µg/mL (≈ 183 µM) throughout.

Regarding `Fc1ccc(Nc2nc3cc(Cl)ccc3[nH]2)cc1Cl`, in the experiment with Staphylococcus aureus [1], the “log(1/C)” value is recorded as 5.28 and it took 1.56 µg/mL (≈ 5.27 µM) to inhibit growth (MIC). Besides, in the experiment with Staphylococcus aureus [2], the MIC worked out at 1.56 µg/mL (≈ 5.27 µM).

For the compound `FC(F)(F)c1cc(Nc2nc3cc(Cl)ccc3[nH]2)ccc1Cl`, in the experiment on Staphylococcus aureus [1], the “log(1/C)” value is 5.95 and the MIC was 0.39 µg/mL (≈ 1.13 µM). In the experiment with Staphylococcus aureus [2], 0.39 µg/mL (≈ 1.13 µM) was the least that counted as inhibitory (MIC).

Consider `Clc1ccc(Nc2nc3cc(Cl)ccc3[nH]2)cc1`, for which, in the experiment with Staphylococcus aureus [1], the “log(1/C)” value stood at 4.95 and the MIC was determined as 3.12 µg/mL (≈ 11.2 µM). For the same compound, in the experiment on Staphylococcus aureus [2], the “log(1/C)” value came out at 5.25 and it took 1.56 µg/mL (≈ 5.61 µM) to inhibit growth (MIC).

As to `Clc1ccc2[nH]c(Nc3ccc(Cl)c(Cl)c3)nc2c1`, in the experiment with Staphylococcus aureus [1], the “log(1/C)” value was 5.9 and the MIC was found to be 0.39 µg/mL (≈ 1.25 µM). In the experiment on Staphylococcus aureus [2], this compound registered an MIC of 0.39 µg/mL (≈ 1.25 µM).

As for `Clc1ccc(Nc2nc3cc(Cl)ccc3[nH]2)c(Cl)c1`, in the experiment with Staphylococcus aureus [1], the “log(1/C)” value stood at 5.9. The MIC with Staphylococcus aureus [1] and with Staphylococcus aureus [2] was 0.39 µg/mL (≈ 1.25 µM) throughout.

As for `FC(F)(F)c1ccc(Cl)c(Nc2nc3cc(Cl)ccc3[nH]2)c1`, in the experiment with Staphylococcus aureus [1], the “log(1/C)” value came to 5.65 and the MIC stood at 0.78 µg/mL (≈ 2.25 µM). The compound further gave an MIC in the experiment on Staphylococcus aureus [2] of 0.78 µg/mL (≈ 2.25 µM).

As to `Clc1ccc(Oc2ccccc2Nc2nc3cc(Cl)ccc3[nH]2)cc1`, in the experiment on Staphylococcus aureus [1], the “log(1/C)” value is 5.38 and the MIC turned out to be 1.56 µg/mL (≈ 4.21 µM). The MIC in the experiment on Staphylococcus aureus [2] was found to be 1.56 µg/mL (≈ 4.21 µM).

With `Fc1ccc2[nH]c(Nc3ccc(Cl)c(Cl)c3)nc2c1`, in the experiment with Staphylococcus aureus [1], the “log(1/C)” value was 5.28 and the MIC stood at 1.56 µg/mL (≈ 5.27 µM). This compound also came in with an MIC in the experiment with Staphylococcus aureus [2] of 1.56 µg/mL (≈ 5.27 µM).

Take `Clc1ccc(Nc2nc3cc(Br)ccc3[nH]2)cc1Cl`: the entries for the “log(1/C)” value with Staphylococcus aureus [1] and in the experiment with Staphylococcus aureus [2] were 6.55 and 6.28, respectively. In addition, the MIC with Staphylococcus aureus [1] worked out at 0.095 µg/mL (≈ 0.266 µM); against Staphylococcus aureus [2], 0.19 µg/mL (≈ 0.532 µM).

Take `O=[N+]([O-])c1ccc2[nH]c(Nc3ccc(Cl)c(Cl)c3)nc2c1`: in the experiment on Staphylococcus aureus [1], the “log(1/C)” value is 5.62 and inhibition of growth (MIC) required 0.78 µg/mL (≈ 2.41 µM). In the experiment with Staphylococcus aureus [2], the “log(1/C)” value amounted to 5.32 and it took 1.56 µg/mL (≈ 4.83 µM) to inhibit growth (MIC).

Regarding `Clc1ccc(Nc2nc3cc(Cl)c(Cl)cc3[nH]2)cc1`, in the experiment with Staphylococcus aureus [1], the “log(1/C)” value came to 5.9 and the MIC amounted to 0.39 µg/mL (≈ 1.25 µM). The same compound returned an MIC in the experiment on Staphylococcus aureus [2] of 0.39 µg/mL (≈ 1.25 µM).

As to `O=[N+]([O-])c1ccc2[nH]c(Nc3ccc(Cl)cc3)nc2c1`, in the experiment with Staphylococcus aureus [1], the “log(1/C)” value is recorded as 5.27 and inhibition of growth (MIC) required 1.56 µg/mL (≈ 5.4 µM). This compound also showed an MIC with Staphylococcus aureus [2] of 1.56 µg/mL (≈ 5.4 µM).

`Cc1cc2[nH]c(Nc3ccc(Cl)c(Cl)c3)nc2cc1Cl`: in the experiment on Staphylococcus aureus [1], the “log(1/C)” value came out at 5.92 and 0.39 µg/mL (≈ 1.19 µM) was the least that counted as inhibitory (MIC). Further, in the experiment with Staphylococcus aureus [2], the minimal inhibitory concentration (MIC) was 0.39 µg/mL (≈ 1.19 µM).

Turning to `FC(F)(F)c1ccc2[nH]c(Nc3ccc(Cl)c(Cl)c3)nc2c1`, the “log(1/C)” value with Staphylococcus aureus [1] is recorded as 6.26. The MIC in the experiment on Staphylococcus aureus [1] and with Staphylococcus aureus [2] was 0.19 µg/mL (≈ 0.549 µM) throughout.

Turning to `N#Cc1ccc2[nH]c(Nc3ccc(Cl)c(Cl)c3)nc2c1`, in the experiment with Staphylococcus aureus [1], the “log(1/C)” value came out at 5.28 and 1.56 µg/mL (≈ 5.15 µM) was the least that counted as inhibitory (MIC). The same compound gave a minimum inhibitory concentration (MIC) against Staphylococcus aureus [2] of 1.56 µg/mL (≈ 5.15 µM).

Turning to `COC(=O)c1ccc2[nH]c(Nc3ccc(Cl)c(Cl)c3)nc2c1`, the “log(1/C)” value in the experiment on Staphylococcus aureus [1] is 5.34; in the experiment on Staphylococcus aureus [2], 5.64. The MIC turned out to be 1.56 µg/mL (≈ 4.64 µM) against Staphylococcus aureus [1] and 0.78 µg/mL (≈ 2.32 µM) in the experiment with Staphylococcus aureus [2].

As for `Nc1ccc2[nH]c(Nc3ccc(Cl)c(Cl)c3)nc2c1`, in the experiment with Staphylococcus aureus [1], the “log(1/C)” value was 4.07 and the MIC was 25 µg/mL (≈ 85.3 µM). In the experiment on Staphylococcus aureus [2], the “log(1/C)” value was determined as 3.77 and inhibition of growth (MIC) required 50 µg/mL (≈ 171 µM).

For the compound `FC(F)(F)c1ccc(Nc2nc3cc(Cl)ccc3[nH]2)cc1`, in the experiment on Staphylococcus aureus [1], the “log(1/C)” value worked out at 5.9 and the lowest concentration to inhibit growth (MIC) was 0.39 µg/mL (≈ 1.25 µM). Moreover, in the experiment on Staphylococcus aureus [2], the MIC came out at 0.39 µg/mL (≈ 1.25 µM).

For the compound `Fc1ccc(Nc2nc3cc(Cl)ccc3[nH]2)cc1`, in the experiment on Staphylococcus aureus [1], the “log(1/C)” value came out at 4.92 and the MIC came to 3.12 µg/mL (≈ 11.9 µM). Also, in the experiment on Staphylococcus aureus [2], the “log(1/C)” value stood at 4.32 and the MIC turned out to be 12.5 µg/mL (≈ 47.8 µM).

Turning to `Clc1ccc(Nc2nc3ccccc3[nH]2)cc1Cl`, the results for the “log(1/C)” value in the experiment with Staphylococcus aureus [1] and with Staphylococcus aureus [2] were 4.95 and 4.65, respectively. Besides, the MIC in the experiment with Staphylococcus aureus [1] is 3.12 µg/mL (≈ 11.2 µM); in the experiment on Staphylococcus aureus [2] it was 6.25 µg/mL (≈ 22.5 µM).

For `FC(F)(F)Oc1ccc(Nc2nc3cc(Cl)ccc3[nH]2)cc1`, in the experiment on Staphylococcus aureus [1], the “log(1/C)” value came to 5.62 and 0.78 µg/mL (≈ 2.38 µM) was the least that counted as inhibitory (MIC). In the experiment on Staphylococcus aureus [2], this compound returned an MIC of 0.78 µg/mL (≈ 2.38 µM).

In the case of `Fc1cc(F)cc(Nc2nc3cc(Cl)ccc3[nH]2)c1`, in the experiment with Staphylococcus aureus [1], the “log(1/C)” value is listed as 5.25 and the MIC was determined as 1.56 µg/mL (≈ 5.58 µM). The same compound gave a minimum inhibitory concentration (MIC) against Staphylococcus aureus [2] of 1.56 µg/mL (≈ 5.58 µM).

Take `Clc1cc(Cl)cc(Nc2nc3cc(Cl)ccc3[nH]2)c1`: in the experiment on Staphylococcus aureus [1], the “log(1/C)” value is 5.9 and the MIC came to 0.39 µg/mL (≈ 1.25 µM). Further, in the experiment with Staphylococcus aureus [2], the MIC is 0.39 µg/mL (≈ 1.25 µM).

Turning to `Clc1ccc(Nc2nc3cc(Cl)c(Cl)cc3[nH]2)cc1Cl`, in the experiment on Staphylococcus aureus [1], the “log(1/C)” value is on record as 5.95 and the MIC turned out to be 0.39 µg/mL (≈ 1.12 µM). Further, the MIC in the experiment on Staphylococcus aureus [2] amounted to 0.39 µg/mL (≈ 1.12 µM).

As to `Clc1ccc(Nc2nc3cc(I)ccc3[nH]2)cc1Cl`, in the experiment with Staphylococcus aureus [1], the “log(1/C)” value is recorded as 5.71 and the MIC is 0.78 µg/mL (≈ 1.93 µM). In the experiment on Staphylococcus aureus [2], this compound had an MIC of 0.78 µg/mL (≈ 1.93 µM).

Consider `CC1(C)S[C@@H]2[C@H](NC(=O)[C@H](N)c3ccccc3)C(=O)N2[C@H]1C(=O)O` [AMPICILLIN], for which the MIC was 0.78 µg/mL (≈ 2.23 µM) with Staphylococcus aureus [1] and 25 µg/mL (≈ 71.5 µM) with Staphylococcus aureus [2].

`CC1(C)S[C@@H]2[C@H](NC(=O)[C@H](N)c3ccccc3)C(=O)N2[C@H]1C(=O)OCOC(=O)[C@@H]1N2C(=O)C[C@H]2S(=O)(=O)C1(C)C` [SULTAMICILLIN]: the MIC in the experiment on Staphylococcus aureus [1] was 0.78 µg/mL (≈ 1.31 µM); with Staphylococcus aureus [2], 25 µg/mL (≈ 42 µM).
